Experimental data as given in ChEMBL document CHEMBL4828730, “Gemfibrozil derivatives as activators of soluble guanylyl cyclase - A structure-activity study” (Eur J Med Chem, 2021).
Calls of active or inactive are those of the source. No cut-off for these calls is given here.

Columns and labels:
[1] = target: T1, Soluble guanylate cyclase alpha1/beta1 complex (Homo sapiens) (UniProt Q02153+Q02108); assay: (§1) Activation of full length human sGC alpha1/beta1 subunit containing heme in ferric state expressed in Sf9 insect cells using […] incubated for 15 mins by [32P]GTP assay
In short: (§2)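 Reaction started at 37°C with 1 mM GTP/[α-32P]GTP for 15 min, then stopped by zinc carbonate precipitation. Single-dose test at 100 μM relative to vehicle; concentration-response gives EC50 as mean ± SD.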

[2] = system: Thoracic aorta; assay: Vasodilation activity in C57Bl6 mouse thoracic aorta assessed as inhibition of phenylephrine-induced contractions; type: functional, tissue-based; conditions: for minimal effective concentration: read-out: MEC
In short: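 Isolated mouse aortic rings on a wire myograph, equilibrated 80 min in carbogen-gassed Krebs-Henseleit pH 7.4. Rings were precontracted with 500 nM phenylephrine plus 100 nM 5-hydroxytryptamine to submaximal tension, then given cumulative compound doses while isometric tension was recorded. IC50 was derived by nonlinear regression.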

[3] = target: T2, Soluble guanylate cyclase alpha1/beta1 complex (Homo sapiens, UniProt Q02108+Q02153); assay: as §1; in short: as §2
T2 sequence (Q02153 whole entry): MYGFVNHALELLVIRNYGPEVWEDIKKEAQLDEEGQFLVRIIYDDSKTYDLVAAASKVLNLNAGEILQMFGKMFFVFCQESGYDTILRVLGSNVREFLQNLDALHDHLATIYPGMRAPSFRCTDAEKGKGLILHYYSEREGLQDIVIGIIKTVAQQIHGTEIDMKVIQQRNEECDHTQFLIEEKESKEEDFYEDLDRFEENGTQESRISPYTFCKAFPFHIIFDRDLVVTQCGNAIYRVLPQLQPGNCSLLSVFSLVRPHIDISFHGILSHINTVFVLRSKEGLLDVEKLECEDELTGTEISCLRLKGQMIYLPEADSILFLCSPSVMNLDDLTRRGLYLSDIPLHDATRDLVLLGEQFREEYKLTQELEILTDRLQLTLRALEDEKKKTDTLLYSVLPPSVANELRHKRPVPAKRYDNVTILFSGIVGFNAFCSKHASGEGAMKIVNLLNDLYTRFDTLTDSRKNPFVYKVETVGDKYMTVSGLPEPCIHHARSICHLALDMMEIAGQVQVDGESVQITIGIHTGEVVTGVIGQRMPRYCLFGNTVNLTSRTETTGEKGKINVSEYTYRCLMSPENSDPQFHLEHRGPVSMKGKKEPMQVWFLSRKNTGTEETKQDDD
T2 sequence (Q02108 whole entry): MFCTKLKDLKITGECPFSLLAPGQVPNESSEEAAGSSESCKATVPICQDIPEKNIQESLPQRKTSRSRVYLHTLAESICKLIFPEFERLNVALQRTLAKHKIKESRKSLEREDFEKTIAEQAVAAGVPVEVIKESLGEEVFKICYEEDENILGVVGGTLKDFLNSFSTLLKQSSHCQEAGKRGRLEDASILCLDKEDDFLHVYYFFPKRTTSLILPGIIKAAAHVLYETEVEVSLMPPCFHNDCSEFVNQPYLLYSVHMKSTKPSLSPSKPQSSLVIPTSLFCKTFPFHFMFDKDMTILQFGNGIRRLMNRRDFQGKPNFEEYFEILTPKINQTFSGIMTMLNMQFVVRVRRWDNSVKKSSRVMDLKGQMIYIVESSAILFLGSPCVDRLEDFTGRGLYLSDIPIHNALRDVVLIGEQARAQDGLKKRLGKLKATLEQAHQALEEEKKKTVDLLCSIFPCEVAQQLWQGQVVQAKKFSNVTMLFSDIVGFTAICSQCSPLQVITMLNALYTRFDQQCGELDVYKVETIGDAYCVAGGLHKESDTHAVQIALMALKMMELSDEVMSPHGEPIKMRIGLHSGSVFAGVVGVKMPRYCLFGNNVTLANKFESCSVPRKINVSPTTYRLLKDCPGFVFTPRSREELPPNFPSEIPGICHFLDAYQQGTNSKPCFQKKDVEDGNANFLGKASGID

[4] = target: T1, Soluble guanylate cyclase alpha1/beta1 complex (Homo sapiens); assay: Activation of full length human sGC alpha1/beta1 subunit containing heme in ferric state expressed in Sf9 insect cells using […] incubated for 15 mins at 100 uM incubated for 10 mins by [32P]GTP assay relative to control; conditions: filed as activator; in short: as §2

Row | Activity [1] | IC50 [2] [µM] | EC50 [3] [µM] | fold change (FC) [4] | Compound | minimal effective concentration [2] [µM]
1 | inactive |  |  |  | Cc1ccc(C)c(OCCCC(C)(C)C(N)=O)c1 | 
2 | inactive |  |  |  | CCCCCCNC(=O)C(C)(C)CCCOc1cc(C)ccc1C | 
3 | inactive |  |  |  | CCNC(=O)C(C)(C)CCCOc1cc(C)ccc1C | 
4 | inactive |  |  |  | Cc1ccc(C)c(OCCCC(=O)O)c1 | 
5 | inactive |  |  |  | CC(=O)N(CCCC(C)(C)C(=O)O)c1cc(C)ccc1C | 
6 | inactive |  |  |  | CCC(CCCOc1cc(C)ccc1C)C(=O)O (stereo not given) | 
7 | inactive |  |  |  | CNC(=O)C(C)(C)CCCOc1cc(C)ccc1C | 
8 |  | 812 | 707 | 2.9 | Cc1ccc(C)c(OCCCCC(=O)O)c1 | 100
9 |  | 310 | 624 | 4 | Cc1ccc(C)c(OCCCC(C)(C)C(=O)O)c1 [GEMFIBROZIL] | 30
10 |  | 721 | 50 | 2.9 | Cc1ccc(C)c(NCCCC(C)(C)C(=O)O)c1 | 100
11 | inactive |  |  |  | Cc1ccccc1OCCCC(C)(C)C(=O)O | 
12 | inactive |  |  |  | CCCCNC(=O)C(C)(C)CCCOc1cc(C)ccc1C | 
13 |  | 71 | 166 | 2.6 | Cc1ccc(C(C)C)c(OCCCC(C)(C)C(=O)O)c1 | 10

Continued, compound first:

Row | Compound | Activity [1] | IC50 [2] [µM] | EC50 [3] [µM] | fold change (FC) [4] | minimal effective concentration [2] [µM]
14 | Cc1ccc(C)c(OCCCCCC(=O)O)c1 |  | > 1000 | 389 | 2.1 | 300
15 | Cc1ccc(C)c(OCCCC(C)(C)C(=O)NCCCCNC(=O)C(C)(C)CCCOc2cc(C)ccc2C)c1 | inactive |  |  |  | 
16 | Cc1ccc(C)c(OCCCC(C)(C)C(=O)NCCCCCCNC(=O)C(C)(C)CCCOc2cc(C)ccc2C)c1 | inactive |  |  |  | 
17 | Cc1ccc(C)c(OCCCC(C)(C)C(=O)NCCNC(=O)C(C)(C)CCCOc2cc(C)ccc2C)c1 | inactive |  |  |  | 
18 | CCCCCCC(CCCOc1cc(C)ccc1C)C(=O)O (stereo not given) |  | 45 | 128 | 4.1 | 10
19 | Cc1ccc(C)c(N(CCCC(C)(C)C(=O)O)C(=O)CCCCC(=O)N(CCCC(C)(C)C(=O)O)c2cc(C)ccc2C)c1 |  | 261 | 119 | 2.2 | 10
20 | CCCCCC(=O)N(CCCC(C)(C)C(=O)O)c1cc(C)ccc1C | inactive |  |  |  | 
21 | O=C(O)CCCCCSc1ccccc1 | inactive |  |  |  | 
22 | Cc1ccc(C)c(OCC(=O)O)c1 | inactive |  |  |  | 
23 | O=C(O)CCCCCOc1ccccc1 | inactive |  |  |  | 
24 | CCCC(=O)N(CCCC(C)(C)C(=O)O)c1cc(C)ccc1C | inactive |  |  |  | 
